Data: ChEMBL document CHEMBL3286381 (J Med Chem, 2014)

Assays:
[1] = target: T1, Ectonucleotide pyrophosphatase/phosphodiesterase family member 3 (Homo sapiens) (UniProt O14638); experiment: Inhibition of human NPP3 using pNP-TMP as substrate at 100 uM after 20 mins by reversed-phase HPLC analysis
T1 sequence (whole entry): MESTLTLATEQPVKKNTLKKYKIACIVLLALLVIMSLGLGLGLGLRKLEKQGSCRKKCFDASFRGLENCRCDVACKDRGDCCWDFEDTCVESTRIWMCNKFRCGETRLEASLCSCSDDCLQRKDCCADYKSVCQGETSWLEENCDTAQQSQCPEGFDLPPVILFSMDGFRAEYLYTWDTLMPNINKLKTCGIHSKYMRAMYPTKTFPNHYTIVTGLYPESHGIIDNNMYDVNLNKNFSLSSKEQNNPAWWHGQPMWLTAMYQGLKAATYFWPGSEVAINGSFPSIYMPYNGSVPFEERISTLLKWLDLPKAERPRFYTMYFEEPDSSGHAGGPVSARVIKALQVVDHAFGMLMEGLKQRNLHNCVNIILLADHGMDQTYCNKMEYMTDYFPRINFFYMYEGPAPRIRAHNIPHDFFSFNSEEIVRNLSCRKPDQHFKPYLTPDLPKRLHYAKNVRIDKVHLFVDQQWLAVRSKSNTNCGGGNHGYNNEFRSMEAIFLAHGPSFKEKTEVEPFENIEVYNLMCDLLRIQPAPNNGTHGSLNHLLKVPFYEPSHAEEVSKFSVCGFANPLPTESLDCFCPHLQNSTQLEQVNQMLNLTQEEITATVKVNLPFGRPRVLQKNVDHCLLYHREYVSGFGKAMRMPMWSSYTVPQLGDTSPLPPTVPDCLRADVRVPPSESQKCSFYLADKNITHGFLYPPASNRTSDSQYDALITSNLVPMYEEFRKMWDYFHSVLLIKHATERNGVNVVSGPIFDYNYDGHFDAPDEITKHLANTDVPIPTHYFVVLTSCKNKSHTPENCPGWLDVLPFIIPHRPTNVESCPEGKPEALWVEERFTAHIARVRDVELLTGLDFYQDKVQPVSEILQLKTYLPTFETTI

[2] = target: T2, Ectonucleoside triphosphate diphosphohydrolase 1 (Homo sapiens) (UniProt P49961); experiment: Inhibition of human NTPDase-1 using ATP as substrate assessed as inorganic phosphate release at 100 uM after 15 mins relative to control
T2 sequence (whole entry): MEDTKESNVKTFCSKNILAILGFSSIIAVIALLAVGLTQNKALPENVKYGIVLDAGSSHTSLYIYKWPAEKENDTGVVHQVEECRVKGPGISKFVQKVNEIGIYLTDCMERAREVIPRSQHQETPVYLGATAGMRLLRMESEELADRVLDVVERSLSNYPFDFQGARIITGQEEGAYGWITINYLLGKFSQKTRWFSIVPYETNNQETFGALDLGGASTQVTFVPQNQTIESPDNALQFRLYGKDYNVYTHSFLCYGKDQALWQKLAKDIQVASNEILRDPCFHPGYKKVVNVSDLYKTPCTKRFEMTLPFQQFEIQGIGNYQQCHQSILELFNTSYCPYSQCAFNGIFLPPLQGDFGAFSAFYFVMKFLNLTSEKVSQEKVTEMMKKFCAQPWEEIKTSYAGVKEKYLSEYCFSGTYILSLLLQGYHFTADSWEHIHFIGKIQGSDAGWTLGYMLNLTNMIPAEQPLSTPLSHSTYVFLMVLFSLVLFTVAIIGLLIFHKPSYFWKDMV
Method in brief: (§1)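 Protein extracts are from COS-7 cells transiently transfected with human NTPDase1, 2, 3 or 8. Extract is preincubated for 3 min at 37 °C in Tris–Ringer buffer (pH 7.3). […] Three experiments in triplicate.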

[3] = target: T3, Ectonucleoside triphosphate diphosphohydrolase 8 (Homo sapiens) (UniProt Q5MY95); experiment: Inhibition of human NTPDase-8 using ATP as substrate assessed as inorganic phosphate release at 100 uM after 15 mins relative to control; method in brief: as §1
T3 sequence (whole entry): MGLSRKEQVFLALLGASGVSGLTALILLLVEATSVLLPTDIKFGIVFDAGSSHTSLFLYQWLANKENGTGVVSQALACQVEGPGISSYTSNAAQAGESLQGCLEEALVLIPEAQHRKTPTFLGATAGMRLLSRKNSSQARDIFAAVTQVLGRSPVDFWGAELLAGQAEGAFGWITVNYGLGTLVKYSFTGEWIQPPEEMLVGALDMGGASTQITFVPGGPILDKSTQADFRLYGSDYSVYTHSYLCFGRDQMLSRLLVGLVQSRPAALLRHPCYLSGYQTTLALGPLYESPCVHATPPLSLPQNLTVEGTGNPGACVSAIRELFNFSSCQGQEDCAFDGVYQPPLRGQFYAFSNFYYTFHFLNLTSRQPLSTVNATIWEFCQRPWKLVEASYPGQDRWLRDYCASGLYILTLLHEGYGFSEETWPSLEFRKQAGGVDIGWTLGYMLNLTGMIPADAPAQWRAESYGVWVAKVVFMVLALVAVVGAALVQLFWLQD

[4] = target: T4, P2Y purinoceptor 11 (Homo sapiens) (UniProt Q96G91); experiment: Agonist activity at human P2Y11 receptor expressed in human 1321N1 cells assessed as increase of intracellular calcium level after 30 mins using fura-2 AM by fluorescence assay relative to ATP; assay type: functional, cell-based
T4 sequence (whole entry): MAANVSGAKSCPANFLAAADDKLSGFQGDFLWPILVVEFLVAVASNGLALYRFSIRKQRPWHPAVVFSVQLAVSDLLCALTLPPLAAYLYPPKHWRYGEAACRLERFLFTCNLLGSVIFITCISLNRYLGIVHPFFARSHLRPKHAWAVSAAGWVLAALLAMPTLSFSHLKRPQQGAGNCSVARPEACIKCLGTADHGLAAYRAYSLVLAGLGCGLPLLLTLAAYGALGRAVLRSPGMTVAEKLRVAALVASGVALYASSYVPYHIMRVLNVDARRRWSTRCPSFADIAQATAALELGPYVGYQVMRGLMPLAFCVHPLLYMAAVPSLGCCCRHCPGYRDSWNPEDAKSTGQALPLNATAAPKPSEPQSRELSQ

Structure (SMILES): Nc1ncnc2c1ncn2[C@@H]1O[C@H](CO[P@](O)(=S)OP(=O)(O)C(Cl)(Cl)P(=O)(O)O)[C@@H](O)[C@H]1O
- inhibition [1]: 23%
- inhibition [2]: 0.5%
- inhibition [3]: 4.9%

Structure (SMILES): Nc1ncnc2c1ncn2[C@@H]1O[C@H](CO[P@@](O)(=S)OP(=O)(O)C(Cl)(Cl)P(=O)(O)O)[C@@H](O)[C@H]1O
- inhibition [1]: 23%
- inhibition [2]: 0.5%
- inhibition [3]: 0.5%
- fold change (FC) [4]: 2.2

Structure (SMILES): Nc1ncnc2c1ncn2[C@@H]1O[C@H](CO[P@@](O)(=S)OP(=O)(O)CP(=O)(O)O)[C@@H](O)[C@H]1O
- inhibition [1]: 23%
- inhibition [2]: 21.6%
- inhibition [3]: 1.5%
- fold change (FC) [4]: 7.4

Structure (SMILES): Nc1ncnc2c1ncn2[C@@H]1O[C@H](CO[P@](O)(=S)OP(=O)(O)CP(=O)(O)O)[C@@H](O)[C@H]1O
- inhibition [1]: 23%
- inhibition [2]: 18.7%
- inhibition [3]: 0.5%

Structure (SMILES): Nc1ncnc2c1ncn2[C@@H]1O[C@H](COP(=O)(O)CP(=O)(O)OP(O)(O)=S)[C@@H](O)[C@H]1O
- inhibition [1]: 23%
- inhibition [2]: 58.4%
- inhibition [3]: 7%
- fold change (FC) [4]: 6.7
